Activity calls are given as the source filed them. The rule behind the calls is not given here.
What was measured:
[1] = Metabolic stability in human liver microsomes assessed as half life at […] measured up to 240 mins in presence of NADPH regeneration system by LC-MS analysis; format: ADME, Microsome
Hippocampal neurone = assay: Neuroprotective activity in Sprague-Dawley rat primary hippocampal neurons assessed as reduction in Abeta-induced dendrites damage at 0.25 to 1 uM incubated for 16 hrs by MAP2 staining based assay; format: functional, tissue-based; details: dose 0.25-1 µM
In short: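 Primary hippocampal neurons from E17 rat embryos, used at 14 DIV. Treated for 16 h with naturally secreted Aβ-containing 7PA2 conditioned medium (CHO medium as control), alone or with test compound at several concentrations. Neurons then immunostained for MAP2 with DAPI, and dendritic length quantified.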

[2] = target: T1, Short transient receptor potential channel 3 (Homo sapiens) (UniProt Q13507); assay: Inhibition of human TRPC3 expressed in HEK293 cells assessed as inhibition of OAG-induced current at 0.001 to 10 uM by whole cell patch-clamp method; format: cell-based; details: dose 0.001-10 µM
T1 sequence (whole entry): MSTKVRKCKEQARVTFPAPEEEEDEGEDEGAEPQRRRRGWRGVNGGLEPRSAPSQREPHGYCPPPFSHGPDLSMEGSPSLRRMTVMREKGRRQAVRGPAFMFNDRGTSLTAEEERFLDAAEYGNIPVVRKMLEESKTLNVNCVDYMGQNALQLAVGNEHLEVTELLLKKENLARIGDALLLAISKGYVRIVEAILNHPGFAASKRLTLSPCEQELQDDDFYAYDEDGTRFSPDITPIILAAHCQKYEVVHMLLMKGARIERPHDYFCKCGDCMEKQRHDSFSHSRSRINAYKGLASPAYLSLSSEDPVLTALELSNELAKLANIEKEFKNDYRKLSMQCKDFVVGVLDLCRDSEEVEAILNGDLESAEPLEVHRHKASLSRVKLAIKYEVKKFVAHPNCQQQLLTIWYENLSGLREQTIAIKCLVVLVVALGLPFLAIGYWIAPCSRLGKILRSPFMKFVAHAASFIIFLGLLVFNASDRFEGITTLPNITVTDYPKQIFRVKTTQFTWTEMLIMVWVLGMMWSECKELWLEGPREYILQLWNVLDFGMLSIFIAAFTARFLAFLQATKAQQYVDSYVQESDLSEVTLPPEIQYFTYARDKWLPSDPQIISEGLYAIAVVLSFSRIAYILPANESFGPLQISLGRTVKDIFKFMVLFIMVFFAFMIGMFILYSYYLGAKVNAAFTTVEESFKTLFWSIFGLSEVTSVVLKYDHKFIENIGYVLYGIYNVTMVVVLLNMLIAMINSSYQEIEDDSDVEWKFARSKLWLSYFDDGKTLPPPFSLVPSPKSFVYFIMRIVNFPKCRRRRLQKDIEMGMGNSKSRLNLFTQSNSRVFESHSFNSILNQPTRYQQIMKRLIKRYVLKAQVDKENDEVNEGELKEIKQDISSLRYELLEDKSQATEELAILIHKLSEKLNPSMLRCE
In short: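 Whole-cell recordings of hTRPC3 expressed in HEK293 cells, channel activated by 1-oleoyl-2-acetyl-sn-glycerol (membrane-permeable diacylglycerol analogue) instead of GSK1702934A. Inhibitor at a range of concentrations co-perfused with agonist to build a dose–response profile.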

[3] = target: Transient receptor potential cation channel subfamily V member 4 (Rattus norvegicus) (UniProt Q9ERZ8); assay: Inhibition of rat TRPV4 expressed in HEK293 cells assessed as inhibition of GSK101-induced current at 10 uM by whole cell patch-clamp method; format: cell-based
In short: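 TRP channels overexpressed in HEK293 cells (hTRPA1, rTRPV1, rTRPV4, mouse TRPC6, hTRPC7, hTRPM8). Whole-cell patch clamp with Ca2+-free solutions to avoid desensitization. Channels fully activated with high concentrations of their agonists (AITC for TRPA1, capsaicin for TRPV1, GSK1016790A for TRPV4), then 10 μM test compound perfused with agonist. Result expressed as percentage of peak current blocked; mean ± SD.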

[4] = Metabolic stability in rat liver microsomes assessed as half life at […] measured up to 240 mins in presence of NADPH regeneration system by LC-MS analysis; format: ADME, Microsome
[5] = target: T1, Short transient receptor potential channel 3 (Homo sapiens); assay: Inhibition of human TRPC3 expressed in HEK293 cells assessed as inhibition of GSK170-induced current at 10 uM in absence of extracellular calcium by whole cell patch-clamp method relative to control; format: cell-based
In short: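 Human TRPC3 transiently expressed in HEK293 cells; whole-cell patch clamp with Ca2+-free solutions. Channel activated by GSK1702934A, then test compound at 10 μM perfused with the agonist. Inhibition expressed as percentage of the agonist-evoked current; mean ± SD, n cells per compound.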

ORAI1/STIM1 = ORAI1/STIM1 (Homo sapiens, UniProt Q96D31+Q13586); assay: Inhibition of STIM/Orai1 (unknown origin) expressed in HEK293 cells assessed as reduction in thapsigargin-induced Ca2+ influx at 10 uM in presence of Ca2+ by whole cell patch clamp method; format: cell-based; details: hek293, 10 µM
[6] = Toxicity in NSG/ICR mouse assessed as survival at 200 mg/kg, ip administered once daily for 5 days; format: organism-based; details: in vivo, 200 mg/kg, 120 h, dose 200 mg/kg/day, time 5 day
In short: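 Mice (n = 5 per group) dosed at 200 mg/kg by intraperitoneal injection once daily for 5 consecutive days. Survival monitored. Body weight expressed as mean percent change ± SD relative to weight at the start of treatment (day 0), with 15% weight loss as the reference line.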

Transient receptor potential cation channel subfamily V member 4 (Rattus norvegicus), sequence (Q9ERZ8 whole entry, the tested form may be a part): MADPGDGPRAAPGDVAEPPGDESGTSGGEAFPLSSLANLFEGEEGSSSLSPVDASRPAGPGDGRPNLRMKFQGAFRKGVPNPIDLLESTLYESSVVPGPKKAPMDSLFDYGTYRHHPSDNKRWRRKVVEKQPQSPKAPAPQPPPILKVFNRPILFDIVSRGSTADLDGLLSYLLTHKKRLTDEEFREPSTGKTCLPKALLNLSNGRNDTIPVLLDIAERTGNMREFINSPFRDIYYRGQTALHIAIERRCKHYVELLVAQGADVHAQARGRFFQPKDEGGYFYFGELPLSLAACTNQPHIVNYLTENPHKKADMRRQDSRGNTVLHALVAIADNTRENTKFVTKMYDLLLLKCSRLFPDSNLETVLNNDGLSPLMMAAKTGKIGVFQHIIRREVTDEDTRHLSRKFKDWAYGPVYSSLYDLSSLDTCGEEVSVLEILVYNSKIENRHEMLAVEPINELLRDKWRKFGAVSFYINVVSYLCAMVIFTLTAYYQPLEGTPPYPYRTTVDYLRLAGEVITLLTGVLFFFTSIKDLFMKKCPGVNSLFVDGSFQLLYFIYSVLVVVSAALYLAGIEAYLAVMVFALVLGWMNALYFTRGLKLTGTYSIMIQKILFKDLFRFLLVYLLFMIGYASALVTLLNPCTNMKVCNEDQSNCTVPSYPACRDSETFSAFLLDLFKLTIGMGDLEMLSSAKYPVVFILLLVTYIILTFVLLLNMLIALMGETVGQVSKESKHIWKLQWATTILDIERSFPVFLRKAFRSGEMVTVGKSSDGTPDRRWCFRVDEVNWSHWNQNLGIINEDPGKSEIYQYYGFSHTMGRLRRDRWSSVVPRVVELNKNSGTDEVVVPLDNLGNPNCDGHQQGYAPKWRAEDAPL
ORAI1/STIM1, sequence (Q96D31 whole entry): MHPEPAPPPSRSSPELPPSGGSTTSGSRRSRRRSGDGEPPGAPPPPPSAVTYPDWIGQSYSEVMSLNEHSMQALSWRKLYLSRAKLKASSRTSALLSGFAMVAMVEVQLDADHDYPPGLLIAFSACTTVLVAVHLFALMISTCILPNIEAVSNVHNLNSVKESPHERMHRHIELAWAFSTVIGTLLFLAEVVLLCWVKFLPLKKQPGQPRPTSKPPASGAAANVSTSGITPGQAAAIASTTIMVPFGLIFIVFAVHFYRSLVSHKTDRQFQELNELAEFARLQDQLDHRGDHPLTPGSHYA
ORAI1/STIM1, sequence (Q13586 whole entry): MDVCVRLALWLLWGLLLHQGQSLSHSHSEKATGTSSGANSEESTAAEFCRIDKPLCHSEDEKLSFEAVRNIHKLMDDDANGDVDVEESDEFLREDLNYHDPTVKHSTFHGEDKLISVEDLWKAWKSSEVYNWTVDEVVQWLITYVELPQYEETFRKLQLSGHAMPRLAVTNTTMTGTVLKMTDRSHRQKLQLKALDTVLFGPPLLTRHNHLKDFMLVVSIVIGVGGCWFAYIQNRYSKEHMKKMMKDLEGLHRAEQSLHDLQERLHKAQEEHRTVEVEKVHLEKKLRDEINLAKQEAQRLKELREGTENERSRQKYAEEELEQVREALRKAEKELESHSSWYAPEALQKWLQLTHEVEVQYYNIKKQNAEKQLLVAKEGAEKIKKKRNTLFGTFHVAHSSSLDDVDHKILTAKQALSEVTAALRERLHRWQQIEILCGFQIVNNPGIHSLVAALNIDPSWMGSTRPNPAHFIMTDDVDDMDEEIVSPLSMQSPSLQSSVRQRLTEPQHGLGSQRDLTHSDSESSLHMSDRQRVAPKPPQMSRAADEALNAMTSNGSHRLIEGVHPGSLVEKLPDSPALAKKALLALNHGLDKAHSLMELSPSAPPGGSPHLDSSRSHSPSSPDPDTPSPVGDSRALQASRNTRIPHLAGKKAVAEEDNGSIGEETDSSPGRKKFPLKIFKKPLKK

## CCNC(=O)c1cnn(-c2ccc(-n3ccc(Cl)c(Cl)c3=O)cc2)c1C(F)(F)F
[1]
  half-life: > 4 h
Hippocampal neurone
  Activity: Active
[2]
  inhibition: Active
[3]
  inhibition: inactive
[4]
  half-life: > 4 h
[5]
  inhibition: 89%
ORAI1/STIM1
  inhibition (INH): Active
[6]
  Activity: Non-Toxic

Source: ChEMBL document CHEMBL4706728, “Discovery of a Highly Selective and Potent TRPC3 Inhibitor with High Metabolic Stability and Low Toxicity” (ACS Med Chem Lett, 2021)
